Measurements taken from ChEMBL document CHEMBL1154066, “Synthesis, physicochemical properties and antimicrobial activity of some new benzimidazole derivatives” (2009).
Converted amounts (≈) assume the structure as drawn.

Experiments:
[1] = tested on: Salmonella typhi; test: Antibacterial activity against Salmonella typhi MTCC 733 after 20 hrs by two fold dilution method; assay type: functional, Salmonella enterica subsp. enterica serovar Typhi; details: Salmonella enterica, MTCC 733, 20 h
Summary of the method: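 Twofold agar dilution in Mueller–Hinton agar. Compounds dissolved in DMSO and diluted into medium to final 128–1 µg/mL; medium with DMSO at the same dilution as negative control. Inoculum 10^4 CFU/plate; incubated 35 °C for 20 h. MIC taken as lowest concentration giving complete growth inhibition, in µg/mL. Ampicillin and ciprofloxacin as references; three independent experiments.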

[2] = tested on: Streptococcus mutans; test: Antibacterial activity against Streptococcus mutans MTCC 890 after 20 hrs by two fold dilution method; assay type: functional; details: MTCC 890, 20 h
Summary of the method: (§1)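 Twofold agar dilution in Mueller–Hinton agar. Compounds were dissolved in DMSO and diluted into the medium at final 128–1 µg/mL. The inoculum was 10^4 CFU/plate, and a medium-plus-DMSO plate served as negative control. Plates were incubated at 35 °C for 20 h. MIC was taken as the lowest concentration giving complete growth inhibition. Experiments were run three times.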

[3] = tested on: Escherichia coli; test: Antibacterial activity against Escherichia coli ATCC 25922 after 20 hrs by two fold dilution method; assay type: functional; details: ATCC 25922, 20 h; summary of the method: as §1
[4] = tested on: Aspergillus niger; test: Antifungal activity against Aspergillus niger at 300 ug/disk after 7 days by disk diffusion method; assay type: functional; details: 168 h, read-out: IZ
Summary of the method: (§2)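 Disc diffusion on Mueller–Hinton agar seeded with a standardized suspension, following NCCLS. Sterile 6 mm paper discs held 300 µg of test compound, amphotericin B at 10 µg as reference, or DMSO alone as negative control. Plates were incubated at 28 ± 2 °C for 7 days. Inhibition zone diameters (mm) were measured in triplicate and scored as 10–15, 16–21 or 22–28 mm.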

[5] = tested on: Candida albicans; test: Antifungal activity against Candida albicans MTCC 1637 at 300 ug/disk after 7 days by disk diffusion method; assay type: functional; details: MTCC 1637, 168 h, read-out: IZ; summary of the method: as §2
[6] = tested on: Aspergillus flavus; test: Antifungal activity against Aspergillus flavus at 300 ug/disk after 7 days by disk diffusion method; assay type: functional; details: 168 h, read-out: IZ; summary of the method: as §2
[7] = tested on: Bacillus subtilis; test: Antibacterial activity against Bacillus subtilis MTCC 121 after 20 hrs by two fold dilution method; assay type: functional; details: MTCC 121, 20 h; summary of the method: as §1
[8] = tested on: Staphylococcus aureus; test: Antibacterial activity against Staphylococcus aureus ATCC 29213 after 20 hrs by two fold dilution method; assay type: functional; details: ATCC 29213, 20 h; summary of the method: as §1
[9] = tested on: Pseudomonas aeruginosa; test: Antibacterial activity against Pseudomonas aeruginosa MTCC 741 after 20 hrs by two fold dilution method; assay type: functional; details: MTCC 741, 20 h; summary of the method: as §1
[10] = tested on: Aspergillus niger; test: Antifungal activity against Aspergillus niger at 10 ug/disk after 7 days by disk diffusion method; assay type: functional; details: 168 h, read-out: IZ
[11] = tested on: Candida albicans; test: Antifungal activity against Candida albicans MTCC 1637 at 10 ug/disk after 7 days by disk diffusion method; assay type: functional; details: MTCC 1637, 168 h, read-out: IZ
[12] = tested on: Aspergillus flavus; test: Antifungal activity against Aspergillus flavus at 10 ug/disk after 7 days by disk diffusion method; assay type: functional; details: 168 h, read-out: IZ

| SMILES | MIC [1] [µg/mL] | MIC [2] [µg/mL] | MIC [3] [µg/mL] | zone of inhibition at 300 µg/disc [4] [mm] | zone of inhibition at 300 µg/disc [5] [mm] | zone of inhibition at 300 µg/disc [6] [mm] | MIC [7] [µg/mL] | MIC [8] [µg/mL] | MIC [9] [µg/mL] | zone of inhibition at 10 µg/disc [10] [mm] | zone of inhibition at 10 µg/disc [11] [mm] | zone of inhibition at 10 µg/disc [12] [mm] |
| --- | --- | --- | --- | --- | --- | --- | --- | --- | --- | --- | --- | --- |
| Cc1nc2ccccc2n1Cc1nnc(CCl)o1 | > 128 | 32 (≈ 122 µM) | 16 (≈ 60.9 µM) | 16 | 10 | 10 | 16 (≈ 60.9 µM) | 16 (≈ 60.9 µM) |  |  |  |  |
| Cc1nc2ccccc2n1Cc1nnc(-c2ccccc2)o1 | 64 (≈ 220 µM) | 8 (≈ 27.6 µM) | 32 (≈ 110 µM) |  |  |  | 8 (≈ 27.6 µM) | 8 (≈ 27.6 µM) |  |  |  |  |
| Clc1ccc(-c2nnc(Cn3cnc4ccccc43)o2)cc1 |  | 16 (≈ 51.5 µM) | 32 (≈ 103 µM) |  |  |  | 32 (≈ 103 µM) | 32 (≈ 103 µM) |  |  |  |  |
| Cc1nc2ccccc2n1Cc1nnc(CCCl)o1 | 16 (≈ 57.8 µM) | 8 (≈ 28.9 µM) | 32 (≈ 116 µM) | 10 | 16 | 10 | 8 (≈ 28.9 µM) | 4 (≈ 14.5 µM) |  |  |  |  |
| Oc1ccc(-c2nnc(Cn3cnc4ccccc43)o2)cc1 |  | 32 (≈ 109 µM) | 32 (≈ 109 µM) |  |  |  | 16 (≈ 54.7 µM) |  | 64 (≈ 219 µM) |  |  |  |
| COc1ccccc1-c1nnc(Cn2cnc3ccccc32)o1 |  |  | 32 (≈ 104 µM) | < 10 | 16 | < 10 | 16 (≈ 52.2 µM) | 16 (≈ 52.2 µM) | > 128 |  |  |  |
| c1ccc(-c2nnc(Cn3cnc4ccccc43)o2)cc1 | > 128 | 32 (≈ 116 µM) | 64 (≈ 232 µM) |  |  |  | 16 (≈ 57.9 µM) | 16 (≈ 57.9 µM) |  |  |  |  |
| Cc1nc2ccccc2n1Cc1nnc(-c2ccc(Cl)cc2)o1 |  | 4 (≈ 12.3 µM) | > 128 | 10 | 22 | 22 | 4 (≈ 12.3 µM) | 2 (≈ 6.16 µM) |  |  |  |  |
| CCc1nnc(Cn2c(C)nc3ccccc32)o1 | 32 (≈ 132 µM) | 4 (≈ 16.5 µM) | 32 (≈ 132 µM) | 10 | 16 | 16 | 8 (≈ 33 µM) | 4 (≈ 16.5 µM) | > 128 |  |  |  |
| Clc1ccccc1-c1nnc(Cn2cnc3ccccc32)o1 | 32 (≈ 103 µM) | 16 (≈ 51.5 µM) | > 128 |  |  |  | 16 (≈ 51.5 µM) | 32 (≈ 103 µM) |  |  |  |  |
| Cc1nc2ccccc2n1Cc1nnc(-c2ccc(O)cc2)o1 |  | 4 (≈ 13.1 µM) | > 128 | 16 | 22 | 16 | 8 (≈ 26.1 µM) | 8 (≈ 26.1 µM) |  |  |  |  |
| COc1ccc(-c2nnc(Cn3c(C)nc4ccccc43)o2)cc1 | 16 (≈ 49.9 µM) | 4 (≈ 12.5 µM) | 16 (≈ 49.9 µM) | 16 | 22 | 16 | 8 (≈ 25 µM) | 2 (≈ 6.24 µM) | 64 (≈ 200 µM) |  |  |  |
| Cc1nnc(Cn2cnc3ccccc32)o1 | 32 (≈ 149 µM) | 16 (≈ 74.7 µM) | 16 (≈ 74.7 µM) | 16 | 16 | 16 | 16 (≈ 74.7 µM) | 16 (≈ 74.7 µM) | > 128 |  |  |  |
| CCc1nnc(Cn2cnc3ccccc32)o1 | 64 (≈ 280 µM) | 16 (≈ 70.1 µM) | 16 (≈ 70.1 µM) | < 10 | 10 | 10 | 32 (≈ 140 µM) | 32 (≈ 140 µM) | > 128 |  |  |  |
| Cc1nc2ccccc2n1Cc1nnc(-c2ccccc2Cl)o1 | 32 (≈ 98.5 µM) | 16 (≈ 49.3 µM) | > 128 | 16 | 16 | 16 |  |  |  |  |  |  |
| Cc1nnc(Cn2c(C)nc3ccccc32)o1 | 16 (≈ 70.1 µM) | 8 (≈ 35 µM) | 64 (≈ 280 µM) | 16 | 22 | 16 | 4 (≈ 17.5 µM) | 4 (≈ 17.5 µM) | 64 (≈ 280 µM) |  |  |  |
| Oc1ccccc1-c1nnc(Cn2cnc3ccccc32)o1 | 16 (≈ 54.7 µM) |  | 64 (≈ 219 µM) |  |  |  |  | 32 (≈ 109 µM) | 64 (≈ 219 µM) |  |  |  |
| COc1ccccc1-c1nnc(Cn2c(C)nc3ccccc32)o1 | 16 (≈ 49.9 µM) | 8 (≈ 25 µM) | 64 (≈ 200 µM) | 16 | 16 | 16 | 4 (≈ 12.5 µM) | 8 (≈ 25 µM) | 64 (≈ 200 µM) |  |  |  |
| ClCc1nnc(Cn2cnc3ccccc32)o1 | 64 (≈ 257 µM) | 16 (≈ 64.3 µM) |  | 10 | 16 | 10 | 32 (≈ 129 µM) | 16 (≈ 64.3 µM) | 32 (≈ 129 µM) |  |  |  |
| ClCCc1nnc(Cn2cnc3ccccc32)o1 | 64 (≈ 244 µM) |  |  | 16 | 16 | 10 | 16 (≈ 60.9 µM) | 16 (≈ 60.9 µM) | 32 (≈ 122 µM) |  |  |  |
| Cc1nc2ccccc2n1Cc1nnc(-c2ccccc2O)o1 | 32 (≈ 104 µM) | 8 (≈ 26.1 µM) | 32 (≈ 104 µM) |  |  |  | 16 (≈ 52.2 µM) |  |  |  |  |  |
| COc1ccc(-c2nnc(Cn3cnc4ccccc43)o2)cc1 | 32 (≈ 104 µM) | 16 (≈ 52.2 µM) | 64 (≈ 209 µM) | < 10 | 16 | < 10 | 32 (≈ 104 µM) | 16 (≈ 52.2 µM) | 32 (≈ 104 µM) |  |  |  |
| C[C@@H]1[C@H](O)[C@@H](C)/C=C/C=C/C=C/C=C/C=C/C=C/C=C/[C@H](O[C@@H]2O[C@H](C)[C@@H](O)[C@H](N)[C@@H]2O)C[C@@H]2O[C@](O)(C[C@@H](O)C[C@@H](O)[C@H](O)CC[C@@H](O)C[C@@H](O)CC(=O)O[C@H]1C)C[C@H](O)[C@H]2C(=O)O [AMPHOTERICIN B] |  |  |  |  |  |  |  |  |  | 22 | 22 | 22 |
| CC1(C)S[C@@H]2[C@H](NC(=O)[C@H](N)c3ccccc3)C(=O)N2[C@H]1C(=O)O [AMPICILLIN] | > 128 | 2 (≈ 5.72 µM) | 4 (≈ 11.4 µM) |  |  |  | 2 (≈ 5.72 µM) | 2 (≈ 5.72 µM) | > 128 |  |  |  |
| O=C(O)c1cn(C2CC2)c2cc(N3CCNCC3)c(F)cc2c1=O [CIPROFLOXACIN] |  |  | ≤ 1 |  |  |  | ≤ 1 | ≤ 1 |  |  |  |  |
